M4 antag = blocks acetylcholine activation of human M4 receptor; P08173; CHO-hM4 cells, ACh EC80, Fluo-8 calcium fluorescence; inhibition, % at 3 µM; 360,000 compounds, 0.73% hits;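 active means inhibition above its plate's cutoff, the mean inhibition of sample wells plus 3 SD, cut at about 27% in these data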;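 further: 0% = acetylcholine EC80 with DMSO and 100% = DMSO without agonist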
CHRM5 agonist = CHRM5 agonism in calcium assay; CHO-K1 hM5 cells, Fluo-8 calcium fluorescence; 0% DMSO wells, 100% maximal acetylcholine response; AID 624037; 360,000 compounds, 0.19% hits; activation, % at 3 µM;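 active means activation above the run's mean over test compounds plus 3 SD, cut at about 23% in these data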;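 further: signal is peak over basal fluorescence ratio across the kinetic read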
Target sequence (P08912 whole entry, looked up): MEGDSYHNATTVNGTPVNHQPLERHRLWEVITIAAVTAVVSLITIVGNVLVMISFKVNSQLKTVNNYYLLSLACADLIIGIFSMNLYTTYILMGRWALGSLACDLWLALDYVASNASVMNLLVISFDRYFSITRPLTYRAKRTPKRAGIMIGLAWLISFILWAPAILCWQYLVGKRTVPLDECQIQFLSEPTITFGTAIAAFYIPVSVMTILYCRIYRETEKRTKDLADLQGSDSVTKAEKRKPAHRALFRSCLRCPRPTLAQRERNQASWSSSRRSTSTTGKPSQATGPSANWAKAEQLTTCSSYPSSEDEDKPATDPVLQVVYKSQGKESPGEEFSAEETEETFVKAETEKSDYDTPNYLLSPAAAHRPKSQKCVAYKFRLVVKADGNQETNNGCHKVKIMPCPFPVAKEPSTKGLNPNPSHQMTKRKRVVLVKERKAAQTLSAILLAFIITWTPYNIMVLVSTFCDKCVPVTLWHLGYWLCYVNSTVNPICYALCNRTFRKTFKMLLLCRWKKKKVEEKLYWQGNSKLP
CHRM5 antagonist = blocks acetylcholine activation of human M5 receptor. P08912. 360,000 compounds, 0.59% hits. AID 624040. CHO-hM5 cells, Fluo-8 calcium fluorescence, ACh EC80. inhibition, % at 3 µM;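 active means inhibition above a per-plate cutoff, the mean of that plate's test compounds plus 3 SD, cut at about 27% in these data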;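 further: 0% = acetylcholine EC80 with DMSO and 100% = DMSO without agonist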
M4 ag = agonists of human muscarinic M4 receptor (CHRM4). activation, % at 3 µM. AID 624127. CHO-K1 hM4/Gqi5, Fluo-8 calcium fluorescence; vehicle 0%, full acetylcholine response 100%. P08173. 360,000 compounds, 0.14% hits;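 active means activation above the run mean over all test wells plus 3 SD, cut at about 32% in these data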;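 further: peak over basal fluorescence ratio per well then scaled between controls; 0% = DMSO wells and 100% = acetylcholine at EC100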
CHRM5 PAM = potentiates acetylcholine response at human M5 receptor; CHO-K1 hM5, Fluo-8 calcium, ACh EC20 PAM; 0% = ACh EC20, 100% = ACh EC100; 360,000 compounds, 0.3% hits; AID 624038; P08912; activation, % at 3 µM;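 active means activation above the run cutoff, the mean activation of all test compounds plus 3 SD, cut at about 18% in these data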
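Probe or stimulus: acetylcholine, EC20 level; Assay system: human M5 receptor in CHO-K1 cells; Schedule: compound preincubation 140 s before EC20 acetylcholine addition; Technique: intracellular calcium via Fluo-8 fluorescence; Dosing: single-point, 3 µM nominal; Read-out basis: percent activation from peak-over-basal fluorescence ratio, scaled EC20-to-EC100 acetylcholine; Repeats: one well per compound, no replicates.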
M4 PAM = CHRM4 positive allosteric modulation. CHO-K1 hM4/Gqi5, Fluo-8 calcium fluorescence, ACh EC20; 0% = ACh EC20, 100% = maximal ACh. P08173. activation, % at 3 µM. 360,000 compounds, 0.4% hits;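 active means activation above its plate's cutoff, the mean activation of sample wells plus 3 SD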
Starred values were filed as active, the others as inactive; ! = not confirmed by another sample. This is a sample that favours compounds with a hit; in the whole collection about 1.8% have one here.

SMILES	M4 antag	CHRM5 agonist	CHRM5 antagonist	M4 ag	CHRM5 PAM	M4 PAM
COc1ccc(-c2csc(N(CCCN(C)C)C(=O)c3ccccc3C)n2)cc1	5.5	-5.6	9.2	15.6	-2.6	-11.3
O=C(O)c1cc([N+](=O)[O-])c(Sc2nc3ccccc3[nH]2)c([N+](=O)[O-])c1	10.1	-2.2	4.8	0.9	3.1	-2.5
Clc1ccc(Nc2ccc(NCc3ccccc3)nn2)cc1	13.5	4.1	-0.1	49.5*	-18.0	-31.2
CCN1CCN(C(CNS(=O)(=O)c2ccc(C)cc2)c2ccccc2)CC1 (configuration not stated)	-15.7	-8.7	9.5	2.5	-11.9	-17.5
N/C(=N\OC(=O)Nc1cccc(C(F)(F)F)c1)c1ccno1	10.0	-0.1	27.0*	7.2	-17.4	-7.3
O=c1[nH]c(C2CCN(S(=O)(=O)c3ccc4c(c3)OCCO4)CC2)nc2c1nnn2Cc1cccc(F)c1	79.2*	-4.4	9.4	1.1	1.4	-22.6
CC1CCN(C(=O)c2[nH]cnc2C(=O)Nc2nccs2)CC1	-4.0	1.6	0.6	1.2	-0.1	3.2
CCOc1ccc(CCNC(=O)c2cc(C)on2)cc1OCC	-15.2	-2.4	-4.8	2.4	-3.3	20.8*
O=C(COc1ccccc1)Nc1nc2cc3c(cc2s1)OCO3	0.4	-3.2	26.9*	4.9	-7.3	-1.4
N#CC1=C(N2CCCCC2)c2cc3c(n2C1=O)CCCC3	30.5*	-4.5	12.9	2.3	-2.6	-19.1
O=C1Nc2ccc(Br)cc2/C1=C/C(=O)c1ccc2c(c1)OCO2	46.9*	33.8*	22.3	5.2	4.2	-28.6
Cc1ccc(C(=O)N2CCN(c3ccccc3Cl)CC2)cc1[N+](=O)[O-]	4.6	-5.6	5.5	2.2	4.4	-5.1
COc1ccc(CN(CCNC(=O)CCCCC(=O)NCCN(Cc2ccc(OC)cc2)C(C)C)C(C)C)cc1	82.3*	-21.1	47.7*	0.4	-31.4	-62.6
O=C(Nc1ccccc1C(=O)Nc1nnc(C(F)(F)F)s1)c1ccccc1	-9.7	1.5	35.8*	9.6	-23.8	-4.0
c1ccc(Cn2nnnc2-c2ccco2)cc1	3.9	0.3	-19.6	1.5	14.2	37.4*
N#Cc1c(Cl)nc(N/N=C/c2ccccc2)c(Cl)c1Cl	6.2	-0.3	-3.8	0.3	0.1	4.0
O/C(=C\c1nc2ccccc2[nH]1)c1cccs1	-4.2	1.1	4.4	3.5	3.0	5.5
CC1C=CC=CC=CC=CC=CC=CC=CC(OC2OC(C)C(O)C(N)C2O)CC2OC(O)(CC(O)CC(O)C(O)CCC(O)CC(O)CC(=O)OC(C)C(C)C1O)CC(O)C2C(=O)O (configuration not stated)	-1.6	7.3	-8.4	0.0	11.4	1.2
Cc1ccc(C2NC(=O)c3ccccc3O2)cc1 (configuration not stated)	0.8	3.7	4.3	0.5	1.6	1.1
CC(=O)c1c(C)n(CC(=O)NCc2ccc3c(c2)OCO3)c2ccccc12	10.1	0.7	28.8*	13.5	-18.0	-7.6
CCc1nnc(NC(=O)CSc2nnc(CNc3ccc(C)cc3)n2C)s1	-5.7	-3.0	6.5	0.5	0.6	2.1
CCn1c(=O)c2c(nc(SCC(=O)Nc3ccccc3)n2C)n(C)c1=O	-1.7	-3.0	12.9	2.0	0.8	-4.0
O=C1NC2(CCCCCC2)C(=O)N1Cc1c(F)cccc1Cl	30.6*	-4.9	7.2	1.6	-2.9	-14.4
Cc1ccccc1C(C)(O)c1cnc(C)n1Cc1ccccc1 (configuration not stated)	10.6	-1.1	10.2	6.9	-2.2	-8.8
CCOC(=O)c1ccc(NC(=S)NCC(O)c2ccccc2)cc1 (configuration not stated)	13.6	7.7	37.7*	23.0	-19.7	-18.0
SMILES	M4 antag	CHRM5 agonist	CHRM5 antagonist	M4 ag	CHRM5 PAM	M4 PAM
COc1ccc(CCNCc2ccc(-c3ccccc3)cc2)cc1OC	7.0	8.9	-6.8	34.4*	5.8	-10.6
CCCc1cc(C(=O)NNC(=S)NCc2ccccc2)cs1	-6.6	-1.7	4.3	1.8	-3.1	8.3
Cn1nnnc1SCC(=O)N1c2ccccc2Sc2ccc(Cl)cc21	13.9	-11.9	9.5	1.9	-13.0	-13.2
CC(C)(C)c1cc(NC(=O)c2ccc(OC3CCCC3)cc2)no1	-4.0	0.5	3.1	1.0	-1.1	2.2
CSc1ccc(NC(=O)C2(C)CCN2C(=O)c2sccc2C)cc1 (configuration not stated)	-11.1	-1.8	-1.0	4.4	2.8	8.8
O=C(COc1ccc(C(=O)c2ccccc2)cc1)Nc1cccnc1	16.9	7.7	31.0*	20.0	-15.0	-5.8
COc1ccccc1CN1CCC(CNS(=O)(=O)c2cc(-c3onc(C)c3C)ccc2OC)CC1	42.3*	-8.9	15.1	2.4	-13.5	-22.6
CN(C)c1cc[n+](Cc2c(Cl)cccc2Cl)cc1	60.6*	-6.1	55.0*	0.8	-20.2	-34.4
O=C(c1ccc(Br)s1)N1CCc2ccccc2C1	-2.2	-6.7	-3.8	1.3	19.1*	2.9
Cc1ccc(C(=O)c2cc([N+](=O)[O-])ccc2N2CCN(C)CC2)cc1	-8.0	-9.7	-0.4	3.0	-14.2	6.1
Cc1ccc(-c2c(C(=O)N/N=C/c3ccsc3)nnn2-c2nonc2N)cc1	-7.5	26.2*	0.1	8.3	0.1	-5.5
C1CCC(C(CC2CCCCN2)C2CCCCC2)CC1 (configuration not stated)	34.7*!	2.2	14.3	11.1	-16.9	-15.1
Cc1nc(SCC(=O)N2CCN(C(=O)c3cccs3)CC2)c2c(C)c(C)sc2n1	-13.3	-0.7	-0.8	3.0	-2.1	0.9
CN1CCC=C(C(=O)N2c3ccccc3Sc3ccc(Cl)cc32)C1	86.1*	-22.1	98.9*	2.4	-31.9	-58.8
O=C(O)c1cccc(N2C(=O)c3cccc4c(Cl)ccc(c34)C2=O)c1	1.0	-1.9	-3.9	2.0	-2.0	7.0

Screening data from PubChem.
